Measured values from ChEMBL document CHEMBL3352225, “Bioreductively Activated Reactive Oxygen Species (ROS) Generators as MRSA Inhibitors” (ACS Med Chem Lett, 2014).
In brackets after ≈: the same amount, converted by molar mass. Several values for one entry are separate records, joined by “and”; a condition that tells them apart may be missing. Equal entries are not always repeated. Activity calls are given as the source filed them. The rule behind the calls is not given here.

Columns and labels:
Staphylococcus aureus [1] = test: Antimicrobial activity against methicillin-sensitive Staphylococcus aureus ATCC 29213 after 18 to 20 hrs by microbroth dilution technique; format: functional
In short: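 MIC taken as the lowest concentration that prevents visible bacterial growth of MSSA 29213, reported in μg/mL.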

Staphylococcus aureus [2] = test: Antimicrobial activity against methicillin-resistant Staphylococcus aureus 7425 after 18 to 20 hrs by microbroth dilution technique; format: functional
In short: (§1)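 Broth microdilution MIC, taken as the lowest concentration preventing visible growth. MRSA 33591 was the reference strain and the others were clinical MRSA isolates. Vancomycin was tested alongside as comparator. Values are reported in μg/mL and μM.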

Staphylococcus aureus [3] = test: Induction of DNA damage in methicillin-sensitive Staphylococcus aureus ATCC 29213 assessed as upregulation of RecA expression at 6.7 times MIC measured after 120 mins by PCR analysis; format: functional, organism-based
Staphylococcus aureus [4] = test: Antimicrobial activity against methicillin-resistant Staphylococcus aureus 33591 after 18 to 20 hrs by microbroth dilution technique; format: functional; in short: as §1
Staphylococcus aureus [5] = test: Antimicrobial activity against methicillin-resistant Staphylococcus aureus 7386 after 18 to 20 hrs by microbroth dilution technique; format: functional; in short: as §1
Staphylococcus aureus [6] = test: Antimicrobial activity against methicillin-resistant Staphylococcus aureus B0085 after 18 to 20 hrs by microbroth dilution technique; format: functional; in short: as §1
Staphylococcus aureus [7] = test: Antimicrobial activity against methicillin-resistant Staphylococcus aureus E151 after 18 to 20 hrs by microbroth dilution technique; format: functional; in short: as §1
Staphylococcus aureus [8] = test: Antimicrobial activity against methicillin-resistant Staphylococcus aureus B21838 after 18 to 20 hrs by microbroth dilution technique; format: functional; in short: as §1
Staphylococcus aureus [9] = test: Antimicrobial activity against Staphylococcus aureus assessed as intracellular superoxide generation measured as formation of 2-OH-E+ measured after 1 hr by dihydroethidium assay; format: functional, organism-based
In short: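 Intact S. aureus cells were incubated with DHE across a range of compound concentrations. Products were 2-hydroxyethidium (2-OH-E+), which is superoxide-specific, and ethidium (E+), which comes from nonspecific oxidation. Untreated bacteria served as the control.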

Staphylococcus aureus [10] = test: Antimicrobial activity against methicillin-sensitive Staphylococcus aureus ATCC 29213 assessed as growth inhibition at 8 times MIC measured over 3 hrs in presence of thiourea; format: functional, organism-based
[11] = H2O2 generation in buffer at pH 7.4 at 2 ug/ml measured after 5 mins by Amplex Red-based fluorescence assay in presence of DT-diaphorase
Staphylococcus aureus [12] = test: Antimicrobial activity against methicillin-sensitive Staphylococcus aureus ATCC 29213 assessed as intracellular oxidative species generation at 0.5 ug/ml measured after 1 hr by dichlorofluorescein-diacetate fluorescence assay; format: functional, organism-based
Staphylococcus aureus [13] = test: Antimicrobial activity against methicillin-resistant Staphylococcus aureus E9902 after 18 to 20 hrs by microbroth dilution technique; format: functional; in short: as §1
[14] = Cytotoxicity against human A549 cells after 72 hrs by MTT assay; format: cell-based
Staphylococcus aureus [15] = test: Antimicrobial activity against methicillin-resistant Staphylococcus aureus B19506 after 18 to 20 hrs by microbroth dilution technique; format: functional; in short: as §1
Staphylococcus aureus [16] = test: Antimicrobial activity against methicillin-resistant Staphylococcus aureus E288 after 18 to 20 hrs by microbroth dilution technique; format: functional; in short: as §1
[17] = Superoxide generation in buffer at pH 7.4 assessed as formation of 2-OH-E+ at 200 to 500 ug/ml measured after 10 mins by dihydroethidium assay in presence of DT-diaphorase
In short: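 Compound was incubated with NQO1 (DT-diaphorase). The DHE-derived products 2-OH-E+ (superoxide-specific) and E+ (nonspecific oxidation) were separated and quantified by HPLC. The control was compound in pH 7.4 buffer without enzyme.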

Staphylococcus aureus [18] = test: Antimicrobial activity against methicillin-resistant Staphylococcus aureus K-1 after 18 to 20 hrs by microbroth dilution technique; format: functional; in short: as §1
Staphylococcus aureus [19] = test: Antimicrobial activity against methicillin-resistant Staphylococcus aureus 7419 after 18 to 20 hrs by microbroth dilution technique; format: functional; in short: as §1
[20] = Selectivity index, ratio of GI50 for human A549 cells to MIC for methicillin-resistant Staphylococcus aureus 33591
Staphylococcus aureus [21] = test: Antimicrobial activity against Staphylococcus aureus assessed as extracellular H2O2 generation at 2 ug/ml measured after 60 mins by Amplex Red-based fluorescence assay; format: functional, organism-based
In short: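 S. aureus cells were exposed to compound for 60 min, and H2O2 released into the medium was quantified by Amplex Red fluorescence as a surrogate marker for intracellular ROS. Untreated bacteria served as the control.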

Staphylococcus aureus [22] = test: Antimicrobial activity against methicillin-resistant Staphylococcus aureus B853 after 18 to 20 hrs by microbroth dilution technique; format: functional; in short: as §1
[23] = Superoxide generation in buffer at pH 7.4 at 25 uM measured at 1 min interval for 4 mins by luminol-based chemiluminescence assay in presence of DT-diaphorase
In short: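 Superoxide from compound plus NQO1 (DT-diaphorase) was followed as a time course by luminol chemiluminescence. The control was compound alone in pH 7.4 buffer.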

O=C1c2ccccc2C(=O)c2c1c1ccccc1c(=O)n2Cc1ccc(C(F)(F)F)cc1
MIC (Staphylococcus aureus [1]): > 32 µg/mL

C=CCn1c2c(c3ccccc3c1=O)C(=O)c1ccccc1C2=O
MIC (Staphylococcus aureus [1]): > 32 µg/mL

O=C1c2ccccc2C(=O)c2c1c1ccccc1c(=O)n2Cc1ccc([N+](=O)[O-])cc1
MIC (Staphylococcus aureus [1]): 8 µg/mL (≈ 19.5 µM)

COc1cc(Cn2c3c(c4ccccc4c2=O)C(=O)c2ccccc2C3=O)cc(OC)c1OC
MIC (Staphylococcus aureus [1]): 8 µg/mL (≈ 17.6 µM)

CN[C@H](CC(C)C)C(=O)N[C@H]1C(=O)N[C@@H](CC(N)=O)C(=O)N[C@H]2C(=O)N[C@H]3C(=O)N[C@H](C(=O)N[C@H](C(=O)O)c4cc(O)cc(O)c4-c4cc3ccc4O)[C@H](O)c3ccc(c(Cl)c3)Oc3cc2cc(c3O[C@@H]2O[C@H](CO)[C@@H](O)[C@H](O)[C@H]2O[C@H]2C[C@](C)(N)[C@H](O)[C@H](C)O2)Oc2ccc(cc2Cl)[C@H]1O [VANCOMYCIN]
MIC (Staphylococcus aureus [2]): 0.12 µg/mL (≈ 0.0828 µM)

C#CCn1c2c(c3ccccc3c1=O)C(=O)c1ccccc1C2=O
Activity (Staphylococcus aureus [3]): Active
MIC (Staphylococcus aureus [4]): 0.5 µg/mL and 1.6 µM
MIC (Staphylococcus aureus [5]): 1 µg/mL and 3.19 µM
MIC (Staphylococcus aureus [6]): 0.5 µg/mL and 1.6 µM
MIC (Staphylococcus aureus [7]): 0.5 µg/mL and 1.6 µM
MIC (Staphylococcus aureus [8]): 0.5 µg/mL and 1.6 µM
Activity (Staphylococcus aureus [9]): Dose-dependent effect
growth inhibition (GI) (Staphylococcus aureus [10]): inactive
Activity [11]: Active
Activity (Staphylococcus aureus [12]): Active
MIC (Staphylococcus aureus [13]): 0.5 µg/mL and 1.6 µM
GI50 at 72 h [14]: 8.6 µM
MIC (Staphylococcus aureus [15]): 0.06 µg/mL and 0.19 µM
MIC (Staphylococcus aureus [16]): 0.5 µg/mL and 1.6 µM
Activity [17]: Active
MIC (Staphylococcus aureus [18]): 0.25 µg/mL and 0.8 µM
MIC (Staphylococcus aureus [2]): 0.12 µg/mL and 0.38 µM
MIC (Staphylococcus aureus [19]): 0.12 µg/mL and 0.38 µM
MIC (Staphylococcus aureus [1]): 0.5 µg/mL (≈ 1.6 µM)
Selectivity Index [20]: >5
Activity (Staphylococcus aureus [21]): Active
MIC (Staphylococcus aureus [22]): 1 µg/mL and 3.19 µM
Activity [23]: Active

Cn1c2c(c3ccccc3c1=O)C(=O)c1ccccc1C2=O
MIC (Staphylococcus aureus [1]): 1 µg/mL (≈ 3.46 µM)

C[C@@H]1O[C@@H]1P(=O)(O)O [FOSFOMYCIN]
MIC (Staphylococcus aureus [1]): 8 µg/mL (≈ 57.9 µM)

NC[C@H]1O[C@H](O[C@H]2[C@H](O)[C@@H](O[C@H]3O[C@H](CO)[C@@H](O)[C@H](N)[C@H]3O)[C@H](N)C[C@@H]2N)[C@H](N)C[C@@H]1O [TOBRAMYCIN]
MIC (Staphylococcus aureus [1]): 1 µg/mL (≈ 2.14 µM)

CCCn1c2c(c3ccccc3c1=O)C(=O)c1ccccc1C2=O
MIC (Staphylococcus aureus [1]): > 32 µg/mL

CCn1c2c(c3ccccc3c1=O)C(=O)c1ccccc1C2=O
MIC (Staphylococcus aureus [1]): > 32 µg/mL

COC(=O)Cn1c2c(c3ccccc3c1=O)C(=O)c1ccccc1C2=O
MIC (Staphylococcus aureus [1]): > 32 µg/mL

COc1ccc(Cn2c3c(c4ccccc4c2=O)C(=O)c2ccccc2C3=O)cc1
MIC (Staphylococcus aureus [1]): 32 µg/mL (≈ 80.9 µM)

O=C1c2ccccc2C(=O)c2c1c1ccccc1c(=O)n2C1CCCCC1
MIC (Staphylococcus aureus [1]): > 32 µg/mL

O=C1c2ccccc2C(=O)c2c1c1ccccc1c(=O)n2Cc1ccccc1C(F)(F)F
MIC (Staphylococcus aureus [1]): > 32 µg/mL

O=C1c2ccccc2C(=O)c2c1c1ccccc1c(=O)n2Cc1ccc(Cl)cc1
MIC (Staphylococcus aureus [1]): > 32 µg/mL

O=C1c2ccccc2C(=O)c2c1c1ccccc1c(=O)n2Cc1ccccc1
MIC (Staphylococcus aureus [1]): > 32 µg/mL
